E-sel inducer – E-selectin induction on HUVECs; 260,000 compounds, 0.37% hits; HUVEC E-selectin immunofluorescence imaging; normalized: neutral wells 0, TNF-alpha wells 100; AID 686992; activation, % at 7.58 µM; P16581;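 active = mean E-selectin-positive cell signal at least 10% of the positive control, reached in at least 60% of replicates, without over 20% cell loss; inconclusive = no rule given, readout overlaps actives, possibly toxicity-flagged; inactive = the rest, including those meeting only one limit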
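Test system: HUVEC; input: 3,000 HUVEC/well; measured by: immunofluorescence imaging; read-out: % PE-positive cells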
miR-122 sensor – blocks miR-122 activity in Huh7 sensor cells. Huh7 miR-122 Renilla luciferase sensor, 48 h; neutral wells = 0, positive control = 100. 340,000 compounds, 0.3% hits. activation (reporter increase), % at 12.5 µM;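 active = mean replicate activation score at least 90 and every replicate individually at or above 90; inconclusive = only one of the two criteria met; inactive = neither criterion met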;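 also: higher luciferase means less miR-122 activity so hits act as miR-122 inhibitors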
F508del corr – correctors of CFTR F508del function in bronchial epithelial cells | CFBE cells, YFP halide quenching; stimulated with forskolin plus potentiator P3; % fluorescence drop versus neutral controls | activity (quench increase), % at 7.58 µM | 350,000 compounds, 0.36% hits | AID 720511;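 active = mean added fluorescence quench of at least 8% versus neutral control, with both replicates also reaching 8%; inconclusive = only one of the mean or replicate conditions met; inactive = mean below 8% and not both replicates reaching 8%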;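 also: cells transiently co-express mutant CFTR-F508del with the halide-sensitive YFP; corrector assay measuring rescue of mutant channel to the surface after 24 h compound exposure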
GSIS activator – primary screen for activators of insulin secretion dependent on glucose, INS-1E cells, GLuc reporter luminescence | INS-1E GLuc reporter insulin secretion, 2-3 h | activation, % at 16.6 µM | 370,000 compounds, 0.61% hits;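 active = lowest replicate activation of at least 40%, so every replicate reaches that level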
DENV2 CPE – protects cells from dengue virus 2 cytopathic effect | DENV2-infected cells, cytopathic effect rescue, plate reader | CPE inhibition, % at 9.99 µM | 350,000 compounds, 1.7% hits; in the data active = CPE inhibition above about 20%, passing the limit was not always enough; inconclusive = no clear call, values can overlap the other calls; tested in BHK-21 cells
ERAP1 inh – blocks human ERAP1 aminopeptidase activity | Q9NZ08 | recombinant ERAP1, Leu-AMC fluorescence, 60 min | inhibition, % at 10.7 µM | 340,000 compounds, 0.15% hits;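 active = mean replicate inhibition of at least 30%, or all replicates individually reaching that 30% level; inactive = mean below 30% and not every replicate reaching it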
Large screens that a line does not name were inactive; [ ] = another dose, or the depositor's remark. This is a sample that favours compounds with a hit; in the whole collection about 2.6% have one here.

CO[C@@H]1CN(C)C(=O)c2cc(NC(=O)C3CCC3)ccc2OC[C@@H](C)N(C)C[C@@H]1C	none (no result: miR-122 sensor, DENV2 CPE, ERAP1 inh)
CCCCN(C(=S)NC(=O)c1ccccc1)c1c(N)n(Cc2ccccc2)c(=O)[nH]c1=O	E-sel inducer 40.4
CCOc1cc(/C=C2\SC(=S)N(C(C(=O)O)c3ccccc3)C2=O)ccc1O (stereo not drawn)	F508del corr 14 (no result: ERAP1 inh)
COc1ccc(S(=O)(=O)N2CCC(C(=O)NCc3ccccn3)CC2)cc1OC	GSIS activator 46 (no result: E-sel inducer, F508del corr, DENV2 CPE, ERAP1 inh)
C[C@@H]1CN([C@@H](C)CO)C(=O)c2cc(NC(=O)CCCN(C)C)ccc2O[C@@H](C)CCCCO[C@H]1CN(C)S(=O)(=O)c1cccs1	none
C[C@@H]1CCCCO[C@@H](CN(C)C(=O)Nc2ccccc2)[C@H](C)CN([C@H](C)CO)C(=O)c2cc(NS(=O)(=O)c3ccc(F)cc3)ccc2O1	none (no result: ERAP1 inh)
CO[C@H]1CN(C)C(=O)c2cc(NS(=O)(=O)c3ccc(-c4ccccc4)cc3)ccc2OC[C@H](C)NC[C@H]1C	none
COc1cccc(/C=N/NC(=O)c2cc3c(OC)c(OC)ccc3[nH]2)c1OC	none (no result: E-sel inducer, miR-122 sensor)
CC(C)Nc1nc(Nc2ccc(C(N)=O)cc2)c2sccc2n1	GSIS activator 70
COc1ccc(NC(=O)Nc2ccc3c(c2)CC(=O)N([C@@H](C)CO)C[C@@H](C)[C@H](CN(C)Cc2ccc(-c4ccccc4)cc2)O3)cc1	none
O=C(NCCCN1CCCC1)Nc1ccc(F)cc1	none (no result: E-sel inducer)
C[C@@H]1CCCCO[C@@H](CN(C)C(=O)c2ccncc2)[C@H](C)CN([C@@H](C)CO)C(=O)c2cc(NC(=O)CCC(F)(F)F)ccc2O1	DENV2 CPE inconclusive (no result: ERAP1 inh)
CCNc1nc(Oc2ccc(F)cc2)cc(C(F)(F)F)n1	none (no result: DENV2 CPE)
CO[C@@H]1CN(C)C(=O)c2cc(NS(C)(=O)=O)ccc2OC[C@@H](C)N(C(=O)CN(C)C)C[C@@H]1C	DENV2 CPE 21
CCOC(=O)C1=CN(Cc2ccco2)S(=O)(=O)NC1c1ccc(C(F)(F)F)cc1 (stereo not drawn)	F508del corr 8.1 (no result: E-sel inducer)
Cc1ccc(S(=O)(=O)Nc2ccc3c(c2)C(=O)N([C@H](C)CO)C[C@@H](C)[C@H](CN(C)S(=O)(=O)c2ccc(Cl)cc2)O3)cc1	DENV2 CPE 43 (no result: miR-122 sensor)
C[C@@H]1CCCCO[C@H](CN(C)S(=O)(=O)c2cccs2)[C@H](C)CN([C@@H](C)CO)C(=O)c2cc(NC(=O)Nc3ccccc3)ccc2O1	none (no result: E-sel inducer)
C[C@@H]1CCCCO[C@H](CN(C)C(=O)c2ccncc2)[C@H](C)CN([C@H](C)CO)C(=O)c2cc(NC(=O)CCC(F)(F)F)ccc2O1	DENV2 CPE 74 (no result: ERAP1 inh)
CC(C)NC(=O)N(C)C[C@@H]1OCc2cnnn2CCCC(=O)N([C@@H](C)CO)C[C@@H]1C	none
O=C1C(=Cc2ccccn2)CCc2ccccc21	DENV2 CPE 38
CCCn1c(C)cc(C)c(C#N)c1=O	GSIS activator 43.4 (no result: E-sel inducer, miR-122 sensor, F508del corr, DENV2 CPE, ERAP1 inh)
CC1(C)CC(N2CCCC2)=CC(=[N+]2CCCC2)C1	ERAP1 inh 63 (no result: E-sel inducer, miR-122 sensor, F508del corr)
C[C@H](CO)N1C[C@H](C)[C@H](CN(C)Cc2ccccc2)Oc2ccc(NC(=O)CCCCCC(=O)Nc3ccccc3N)cc2CC1=O	DENV2 CPE 58
Cc1ccc2c(c1)CCCN2C(=O)CCc1nc2ccccc2c(=O)[nH]1	F508del corr 22
C[C@@H]1CN([C@H](C)CO)C(=O)c2cccc(NC(=O)Nc3ccccc3)c2O[C@H]1CN(C)Cc1ccc(C(F)(F)F)cc1	miR-122 sensor 107[16.7 µM]
CCCn1c(C)nc2c(c1=O)c1nc3ccccc3nc1n2CCC1=CCCCC1	GSIS activator 61 (no result: E-sel inducer, F508del corr, DENV2 CPE, ERAP1 inh)
COc1cc2[nH]c3c(Cl)ncnc3c2cc1OC	GSIS activator 53.6 (no result: F508del corr, DENV2 CPE, ERAP1 inh)
COc1ccccc1NS(=O)(=O)c1cc(NC(=O)COc2ccccc2)ccc1N1CCOCC1	none (no result: miR-122 sensor)
COc1cccc(NC(=O)CN(C)C(=O)CCCc2nc3ccccc3s2)c1	DENV2 CPE 25 (no result: E-sel inducer)
C[C@@H]1CN([C@H](C)CO)C(=O)Cc2cc(NC(=O)c3ccncc3)ccc2O[C@@H]1CN(C)CC1CC1	none
CO[C@H]1CC[C@H]2CCN(C)C(=O)CCCN(C)C(=O)c3cc(C#N)ccc3OC[C@@H]1O2	none (no result: miR-122 sensor, F508del corr)
Cn1cnc(S(=O)(=O)N[C@@H]2C=C[C@H](CC(=O)N3CCN(c4ccccc4)CC3)O[C@@H]2CO)c1	DENV2 CPE 94 (no result: miR-122 sensor)
COCCNC(=O)C1CCC(CNS(=O)(=O)c2ccccc2)CC1 (stereo not drawn)	none
COc1ccc(NC(=O)N(C)C[C@H]2OCc3ccccc3-c3c(n(C)c4ccccc34)C(=O)N([C@@H](C)CO)C[C@@H]2C)cc1	none (no result: miR-122 sensor)
COc1ccc2c3c([nH]c2c1)[C@H](CO)N(C(=O)CN(C)C)CC31CN(CC2CCOCC2)C1	none (no result: miR-122 sensor, ERAP1 inh)
O=C(CN1CCOCC1)NCC[C@H]1CC[C@@H](NC(=O)Nc2ccc(C(F)(F)F)cc2)[C@@H](CO)O1	none

Assay outcomes: PubChem BioAssay, Broad Institute
